Assay results published in ChEMBL document CHEMBL1129988, “4-substituted cubylcarbinylamines: a new class of mechanism-based monoamine oxidase B inactivators” (J Med Chem, 1997).

Legend:
[1] = substrate: NCC12C3C4C1C1C2C3C41C1CC1; test: (§1) Michaelis-Menten constant was determined against mitochondrial Monoamine oxidase B
Method in brief: (§2)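 K_m and k_cat against MAO B were obtained by measuring hydrogen peroxide formed over time with the amine as substrate.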

[2] = substrate: NCC12C3C4C1C1C2C3C41c1ccccc1; test: as §1; method in brief: as §2
[3] = substrate: NCC12C3C4C5C3C1C5C42; test: as §1; method in brief: as §2

B1: Amine oxidase [flavin-containing] B (Bos taurus) (protein)
chain: MSSKCDVVVVGGGISGMAAAKLLHDSGLNVIVLEARDRVGGRTYTLRNQKVKYVDLGGSYVGPTQNHILRLSKELGLETYKVNEVERLIHHTKGKSYPFRGSFPSVWNPITYLDHNNLWRTMDDMGREIPSDAPWKAPLAEQWDLMTMKELLDKICWTESSKQLAILFVNLCVTAEIHEVSALWFLWYVKQCGGTTRIFSTSNGGQERKFVGGSGQVSERIMDLLGDRVKLERPVIHIDQTGENVLVETLNHELYEAKYVISAVPPVLGMKIHFNPPLPMMRNQLITRVPLGSVIKSIVYYKEPFWRNMDYCGSMIIEGEEAPVAYALDDTKPDGSYPAIIGFILAHKARKLARLTKEERLKKLCDLYAKVLGSQEALHPVHYEEKNWCEEQYSGGCYTSYFPPGIMTQYGRVLRQPVGRIYFAGTETATHWSGYMEGAVEAGERAAREILHAMGKIPEDEIWLPEPESVDVPAKPITTTFLQRHLPSVPGLLKLIGLTTIFSATALGFLAHKRGLLVRI
Km [1]: 1540 µM
kcat [1]: 2.5 s⁻¹
kcat/Km [1]: 1670 M⁻¹ s⁻¹
Km [2]: 1010 µM
kcat [2]: 3.47 s⁻¹
kcat/Km [2]: 3500 M⁻¹ s⁻¹
Km [3]: 140 µM
kcat [3]: 0.0833 s⁻¹
kcat/Km [3]: 600 M⁻¹ s⁻¹
